Data from ChEMBL document CHEMBL4304819, “Natural product pectolinarigenin exhibits potent anti-metastatic activity in colorectal carcinoma cells in vitro and in vivo” (2019).
The source made the active and inactive calls. The calls are words filed in the database; no cut-off is given here.

Columns and labels:
CT26 [1] = assay: Induction of apoptosis in mouse CT26 cells assessed as necrotic cells at 10 uM after 48 hrs by Annexin V-FITC/propidium iodide staining-based flow cytometric analysis (reference value: 1.80 %); type: functional
Outline: (§1)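 CT26 cells seeded at 1–2 × 10^5 per well in six-well plates for 24 h, then exposed to PEC (0–40 μM) for 24 or 48 h. Cells harvested, washed twice in cold PBS, stained with Annexin V-FITC/PI and read by flow cytometry. Early apoptotic = Annexin V+ only; late apoptotic = Annexin V+/PI+. Mean ± SD of three experiments.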

CT26 [2] = assay: Induction of apoptosis in mouse CT26 cells assessed as viable cells at 10 uM after 48 hrs by Annexin V-FITC/propidium iodide staining-based flow cytometric analysis (reference value: 88.9 %); type: functional; settings: CT26, 48 h, read-out: Activity; outline: as §1
CT26 [3] = assay: Induction of apoptosis in mouse CT26 cells assessed as early apoptotic cells at 40 uM after 48 hrs by Annexin V-FITC/propidium iodide staining-based flow cytometric analysis (reference value: 2.84 %); type: functional; outline: as §1
CT26 [4] = assay: Antimetastatic activity against ip dosed mouse CT26 cells allografted in Balb/c mouse assessed as reduction in number of tumour nodules administered daily for 14 days starting from 6 days post implantation; type: functional, organism-based
Outline: (§2)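 Female BALB/c mice (6–8 weeks) injected ip with 5 × 10^5 CT26 cells; from day 6, randomized (eight per group) to ip vehicle, 25 or 50 mg/kg once daily for 14 days. Abdominal circumference and body weight every 3 days; abdominal nodules counted by eye and weighed; spleens assessed; paraffin tumour sections immunostained (Ki-67, MMP-9, p-Stat3) with DAB detection.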

HCT-116 [5] = assay: Induction of apoptosis in human HCT116 cells assessed as viable cells at 20 uM after 48 hrs by Annexin V-FITC/propidium iodide staining-based flow cytometric analysis (reference value: 86.7 %); type: functional; settings: HCT-116, 48 h, read-out: Activity
Outline: (§3)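 Cells (1–2 × 10^5 per well) seeded in six-well plates 24 h, treated at 0–40 μM for 24 h or 48 h, harvested, washed twice in cold PBS, stained with Annexin V-FITC/PI and analysed by flow cytometry; early (Annexin V only) and late (Annexin V and PI) apoptotic fractions quantified; three experiments.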

CT26 [6] = assay: Antimetastatic activity against mouse CT26 cells allografted in Balb/c mouse assessed as reduction in weight of tumour nodules weight at 50 mg/kg, ip administered daily for 14 days starting from 6 days post implantation; type: functional, organism-based; outline: as §2
HCT-116 [7] = assay: Induction of apoptosis in human HCT116 cells assessed as nuclear fragmentation up to 40 uM after 48 hrs by Hoechst 33258 staining-based fluorescent microscopic analysis; type: functional, cell-based
Outline: (§4)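 Cells (1–2 × 10^5 per well) plated on 18-mm coverslips in six-well plates for 24 h, treated at various concentrations for 48 h, washed with cold PBS, fixed 15 min in 4% paraformaldehyde, stained with Hoechst 33258 (5 μg/ml); condensed/fragmented nuclei scored by fluorescence microscopy (10×); stained positive cells, mean ± SD of three experiments.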

CT26 [8] = assay: Induction of apoptosis in mouse CT26 cells assessed as viable cells at 20 uM after 48 hrs by Annexin V-FITC/propidium iodide staining-based flow cytometric analysis (reference value: 88.9 %); type: functional; settings: CT26, 48 h, read-out: Activity; outline: as §1
CT26 [9] = assay: Induction of apoptosis in mouse CT26 cells assessed as appearance of condensed nuclei up to 40 uM after 48 hrs by Hoechst 33258 staining-based fluorescent microscopic analysis; type: functional, cell-based; outline: as §4
HCT-116 [10] = assay: Antimigratory activity against human HCT116 cells assessed as inhibition of cell migration after 48 hrs by crystal violet staining based Boyden-chamber cell migration assay; type: functional
Outline: (§5)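 Boyden chamber, 8 μm pores: 1 × 10^5 cells in serum-free medium above, 10% FBS medium below, compound at various concentrations in both chambers; migration 48 h. Non-migrated cells swabbed off; migrated cells fixed in methanol, stained 0.5% crystal violet 20 min, counted in six random fields under light microscope; expressed as % inhibition versus untreated.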

CT26 [11] = assay: (§6) Antimetastatic activity against mouse CT26 cells allografted in Balb/c mouse assessed as decrease in CD11b-positive/Gr1-positive myeloid cells level in tumour at 50 mg/kg, ip administered daily for 14 days starting from 6 days post implantation flow cytometric analysis (reference value: 10 %); type: functional; parameters: scale not given: the % may be the effect or the level left
CT26 [12] = assay: Antimigratory activity against mouse CT26 cells assessed as inhibition of cell migration after 48 hrs by crystal violet staining based Boyden-chamber cell migration assay; type: functional; outline: as §5
HCT-116 [13] = assay: Induction of apoptosis in human HCT116 cells assessed as increase in Bax protein expression up to 40 uM after 48 hrs by Western blot analysis; type: functional, cell-based
Outline: (§7)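 Cells treated 48 h at 0, 10, 20 and 40 μM, washed in cold PBS, lysed in RIPA; protein equalized by Lowry assay, resolved by SDS-PAGE, transferred to PVDF, blocked 1 h at 37 °C, primary antibody overnight at 4 °C, secondary 1 h, ECL detection, densitometry. β-actin loading control.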

CT26 [14] = assay: Inhibition of colony formation in mouse CT26 cells assessed as reduction in size of colonies up to 40 uM incubated for 24 hrs supplemented with fresh medium containing compound every 3 days for 12 days by crystal violet staining-based microscopic analysis; type: functional, cell-based
Outline: (§8)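 400–800 cells per well seeded in 6-well plates; after 24 h, PEC (0–40 μM) added. Medium with or without compound replaced every three days for 12 days. Colonies washed in cold PBS, fixed in methanol, stained 15 min with 0.5% crystal violet and counted under a microscope. Mean ± SD of three experiments.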

HCT-116 [15] = assay: Inhibition of colony formation in human HCT116 cells assessed as reduction in number of colonies up to 40 uM incubated for 24 hrs supplemented with fresh medium containing compound every 3 days for 12 days by crystal violet staining-based microscopic analysis; type: functional, cell-based; outline: as §8
HCT-116 [16] = assay: Induction of apoptosis in human HCT116 cells assessed as increase in cleaved caspase-3 expression after 48 hrs by Western blot analysis; type: functional, cell-based; outline: as §7
CT26 [17] = assay: Induction of apoptosis in mouse CT26 cells assessed as nuclear fragmentation up to 40 uM after 48 hrs by Hoechst 33258 staining-based fluorescent microscopic analysis; type: functional, cell-based
Outline: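 CT26 cells plated at 1–2 × 10^5 per well on 18-mm coverslips in six-well plates for 24 h, then treated 48 h with PEC. Washed in cold PBS, fixed 15 min in 4% paraformaldehyde, stained with Hoechst 33258 (5 μg/ml). Nuclear morphology viewed by fluorescence microscopy (10×); positive cells counted, mean ± SD of three experiments.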

CT26 [18] = assay: as §6, with “peripheral blood” for “tumour”, “33.2” for “10”; type: functional; parameters: scale not given: the % may be the effect or the level left
[19] = target: Signal transducer and activator of transcription 3 (Mus musculus) (UniProt P42227); assay: Antitumor activity against mouse CT26 cells allografted in Balb/c mouse assessed as inhibition of STAT3 phosphorylation in tumour tissue at 25 to 50 mg/kg, ip administered daily for 14 days starting from 6 days post implantation by immunohistochemical analysis; type: organism-based; outline: as §2
HCT-116 [20] = assay: Induction of apoptosis in human HCT116 cells assessed as late apoptotic cells at 10 uM after 48 hrs by Annexin V-FITC/propidium iodide staining-based flow cytometric analysis (reference value: 3.87 %); type: functional; outline: as §3
HCT-116 [21] = assay: Induction of apoptosis in human HCT116 cells assessed as necrotic cells at 10 uM after 48 hrs by Annexin V-FITC/propidium iodide staining-based flow cytometric analysis (reference value: 8.24 %); type: functional; outline: as §3

Signal transducer and activator of transcription 3 (Mus musculus), sequence (P42227 whole entry): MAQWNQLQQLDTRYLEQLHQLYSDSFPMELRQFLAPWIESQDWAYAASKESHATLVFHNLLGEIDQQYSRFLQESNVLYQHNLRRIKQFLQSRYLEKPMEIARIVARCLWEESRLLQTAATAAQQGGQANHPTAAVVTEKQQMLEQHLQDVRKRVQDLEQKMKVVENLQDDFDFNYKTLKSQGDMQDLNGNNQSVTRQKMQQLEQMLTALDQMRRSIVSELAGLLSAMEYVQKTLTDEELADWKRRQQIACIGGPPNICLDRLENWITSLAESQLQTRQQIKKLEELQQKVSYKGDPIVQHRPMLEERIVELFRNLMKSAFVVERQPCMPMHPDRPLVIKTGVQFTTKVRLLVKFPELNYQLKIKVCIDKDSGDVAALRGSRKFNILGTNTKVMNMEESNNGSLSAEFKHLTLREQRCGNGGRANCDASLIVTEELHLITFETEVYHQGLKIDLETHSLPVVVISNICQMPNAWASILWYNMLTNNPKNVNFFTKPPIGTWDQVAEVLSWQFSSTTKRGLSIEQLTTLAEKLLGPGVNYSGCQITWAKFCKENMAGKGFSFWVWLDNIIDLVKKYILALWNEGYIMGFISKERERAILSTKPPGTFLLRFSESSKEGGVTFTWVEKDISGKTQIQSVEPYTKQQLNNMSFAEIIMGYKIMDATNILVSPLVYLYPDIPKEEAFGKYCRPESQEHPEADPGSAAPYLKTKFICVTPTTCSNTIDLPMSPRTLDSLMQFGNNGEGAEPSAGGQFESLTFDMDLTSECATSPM

Structure (SMILES): COc1ccc(-c2cc(=O)c3c(O)c(OC)c(O)cc3o2)cc1 [PECTOLINARIGENIN]
- Activity (CT26 [1]): 3.82%
- viability at 10 µM (CT26 [2]): 77.1%
- Activity (CT26 [3]): 16.2%
- Activity (CT26 [4]): Dose-dependent effect
- viability at 20 µM (HCT-116 [5]): 79.2%
- Activity (CT26 [6]): Active
- Activity (HCT-116 [7]): Active
- viability at 20 µM (CT26 [8]): 77.5%
- Activity (CT26 [9]): Active
- inhibition (HCT-116 [10]): Dose-dependent effect
- Activity (CT26 [11]): 6.47%
- inhibition (CT26 [12]): Dose-dependent effect
- Activity (HCT-116 [13]): Active
- inhibition (CT26 [14]): Active
- inhibition (HCT-116 [15]): Active
- Activity (HCT-116 [16]): Dose-dependent effect
- Activity (CT26 [17]): Active
- Activity (CT26 [18]): 20.4%
- inhibition [19]: Active
- Activity (HCT-116 [20]): 5.81%
- Activity (HCT-116 [21]): 3.98%
